# Assay outcomes from PubChem BioAssay.
# Sampled rows, rich in hits. Any-hit rate of the full collection: about 2.1%.
# GSIS activator = GLuc luminescence reporter in INS-1E cells, primary screen for activators of glucose-dependent secretion of insulin; INS-1E GLuc reporter insulin secretion, 2-3 h; hit rate 0.61% among 370,000; AID 743287; activation, % at 16.6 µM;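 active = lowest replicate activation of at least 40%, so every replicate reaches that level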;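 note: 0% = median of neutral control wells and 100% = median of IBMX positive control wells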
# EWS-Fli inh = inhibitors of EWS/Fli oncoprotein transcriptional activity. A673 NR0B1-luciferase reporter, viability-normalised. inhibition, % at 12.6 µM. hit rate 0.67% among 350,000. AID 651661;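 active = mean inhibition of at least 50% after viability correction, with every replicate also passing that limit; inconclusive = mean reaches 50% but only one of two replicates passes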;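 note: firefly luciferase signal divided by Alamar Blue viability fluorescence both relative to DMSO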
# XiGFP reactiv = reactivates the inactive X chromosome in mouse fibroblasts | XiGFP mouse fibroblasts, % GFP-positive cells imaging, 3 d; cells co-treated with 5-aza-dC sensitizer; scaled so ellipticine positive control = 100% | hit rate 0.055% among 360,000 | AID 743238 | activation, % at 7.58 µM;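 active = mean normalized replicate activation at least 10% and every replicate at or above 10%; inconclusive = only one of the two criteria met; inactive = mean below 10% and not all replicates reach 10%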;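 note: 0% = median of on-plate neutral control wells and 100% = ellipticine 6 µM median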
#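 Material: XiGFP fibroblasts, SV40-immortalized; Buffer or medium: DMEM containing 5-aza-dC; Compound dosing: single point; Times: 3 days compound exposure.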
# MLL AF4-AF9 inh = blocks AF4 peptide binding to human AF9. inhibition, % at 10 µM. AlphaScreen, biotin-AF4 peptide binding to FLAG-AF9. hit rate 0.47% among 350,000;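 active = every replicate reaching a set inhibition limit, whatever the replicate mean, cut at about 25% in these data; inconclusive = mean inhibition reaches that limit but some replicates miss it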;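 note: 0% = plate neutral control median and 100% = total signal loss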
# Target sequence (P42568 whole entry, looked up): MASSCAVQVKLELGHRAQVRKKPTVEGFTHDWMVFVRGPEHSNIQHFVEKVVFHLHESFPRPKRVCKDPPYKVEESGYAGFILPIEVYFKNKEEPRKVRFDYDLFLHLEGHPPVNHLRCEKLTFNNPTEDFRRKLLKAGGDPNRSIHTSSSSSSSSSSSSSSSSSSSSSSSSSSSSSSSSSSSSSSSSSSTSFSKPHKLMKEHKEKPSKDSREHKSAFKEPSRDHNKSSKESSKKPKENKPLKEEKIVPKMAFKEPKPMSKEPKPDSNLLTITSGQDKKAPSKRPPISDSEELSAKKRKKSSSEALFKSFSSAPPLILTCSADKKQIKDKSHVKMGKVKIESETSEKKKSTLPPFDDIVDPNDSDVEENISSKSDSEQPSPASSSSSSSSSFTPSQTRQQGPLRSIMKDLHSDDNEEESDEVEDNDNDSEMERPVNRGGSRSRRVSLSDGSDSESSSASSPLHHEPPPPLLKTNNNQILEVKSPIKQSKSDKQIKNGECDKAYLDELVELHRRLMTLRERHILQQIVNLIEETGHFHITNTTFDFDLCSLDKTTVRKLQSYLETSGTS
# PAX8 inh HTS = inhibitors of PAX8 transcriptional activity in RMG-I cells | RMG-I TPO-luciferase reporter, SteadyGlo, 24 h | inhibition, % at 12.6 µM | hit rate 1.2% among 360,000 | AID 652154;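 active = mean replicate inhibition at least 60% with every replicate also reaching 60%; inconclusive = only one of the two criteria is met; inactive = mean below 60% and not all replicates reaching 60%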;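 note: luciferase light reporting Pax8 driven TPO promoter activity; plate controls were median of neutral control wells for no effect and mitoxantrone controls for full effect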
# PGC1a acetyl inh = lowers PGC1a acetylation signal in U2OS cells; AlphaScreen anti-acetyl-lysine; with virally co-expressed GCN5 acetyltransferase; inhibition, % at 15.6 µM; hit rate 0.17% among 350,000; AID 651687;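 active = every replicate shows inhibition of at least 40%; inconclusive = mean inhibition at least 40% but some replicate below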;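 note: 0% = neutral control wells and 100% = positive control wells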
# The depositor's hits bear a star; u = inconclusive; x = not tested or not shown.
SMILES,GSIS activator,EWS-Fli inh,XiGFP reactiv,MLL AF4-AF9 inh,PAX8 inh HTS,PGC1a acetyl inh
C[C@@H]1CN([C@@H](C)CO)C(=O)Cc2cc(NS(=O)(=O)c3ccc(F)cc3)ccc2O[C@H]1CN(C)Cc1ccc(Oc2ccccc2)cc1,-7,17,1,2,86*,-10
Cc1noc(C)c1NC(=O)N(C)C[C@@H]1Oc2cc(C#CCC(C)C)ccc2S(=O)(=O)N([C@H](C)CO)C[C@H]1C,-14,12,0,30*,9,-5
O=C1CN(S(=O)(=O)Cc2ccccc2)C[C@@H]2[C@@H](c3ccc(C#Cc4ccc(F)cc4)cc3)[C@@H](CO)N12,6,18,0,1,106*,-32
Cc1ccc(S(=O)(=O)N(C)c2ccc(C)c([N+](=O)[O-])c2)cc1,8,-3,21*,3,7,-32
COc1ccc2c3c(n(C)c2c1)[C@H](CO)N(C(=O)Nc1ccc(F)cc1)CC31CCN(C(=O)c2ccc3c(c2)OCO3)CC1,-8,-8,0,-3,77*,13
O=C(NCCc1ccccc1)c1ccc2c(c1)OCO2,3,73*,0,2,54,x
O=C(O)CCNc1ccc(NCCC(=O)O)c2c1C(=O)c1ccccc1C2=O,-6,3,0,32*,40,x
COC(=O)C1CCN(C2=C(NS(=O)(=O)c3ccc(Cl)cc3)C(=O)c3ccccc3C2=O)CC1,11,-3,0,39*,-13,8
O=[N+]([O-])c1cc(Cl)ccc1NCCNc1ncc(C(F)(F)F)cc1Cl,58*,x,x,x,x,0
C[C@@H](NC(=O)C[C@H]1CC[C@H](NC(=O)C2CCC2)[C@@H](CO)O1)c1ccccc1,2,0,0,-1,-3,4
CCN(CC)c1ccc(N=Cc2ccccc2[N+](=O)[O-])cc1,x,-8,0,21,-23,x
C[C@H]1CN([C@@H](C)CO)C(=O)c2cccc(NS(=O)(=O)c3ccc(Cl)cc3)c2O[C@H]1CN(C)CC1CCCCC1,-13,-9,0,4,2,x
C[C@@H]1CCCCO[C@@H](CN(C)CC2CCCCC2)[C@@H](C)CN([C@H](C)CO)C(=O)c2cc(NC(=O)Nc3cccc4ccccc34)ccc2O1,-9,8,-1,-1,-2,-8
O=C(C1CC1)N1C[C@@H]2[C@H](c3ccccc31)[C@@H](CO)N2C(=O)Nc1cccc(F)c1,6,-1,0,-8,-4,1
Cc1ccc(C(=O)NCCCn2ccnc2)cc1[N+](=O)[O-],x,x,x,x,5,0
C[C@@H]1CN([C@@H](C)CO)C(=O)c2cc(NS(C)(=O)=O)ccc2O[C@H]1CN(C)Cc1ccc(C(F)(F)F)cc1,-5,4,0,-6,-2,-11
COc1ccc(C(=O)CCN2CCc3cc(OC)c(OC)cc3C2)cc1,-10,-6,0,3,71*,-1
Cc1noc(C)c1S(=O)(=O)N(C)C[C@H]1Oc2ccc(NC(=O)CCCN(C)C)cc2C(=O)N([C@H](C)CO)C[C@H]1C,24,1,0,0,x,3
COc1ccc2c3c([nH]c2c1)[C@@H](CO)N(C(=O)C1CC1)CC31CN(Cc2nccs2)C1,10,-3,0,2,86*,x
CNc1cncc(-c2cc(OC)ccc2OC)n1,-2,-7,0,3,-8,1
COc1ccc(OC)c2sc(N(CCN(C)C)C(=O)/C=C/c3cccs3)nc12,15,x,7,11,79*,x
C=CCN=c1sc(C(=O)OC)cc(=O)n1CC=C,50*,x,x,x,x,-11
Cc1ccc(C(=O)NC(C#N)=C(Cl)Cl)cc1,-4,77*,0,-7,43,x
CO[C@H]1CN(C)C(=O)c2ccc(NC(=O)c3ccc(-c4ccccc4)cc3)cc2OC[C@H](C)NC[C@@H]1C,16,x,0,6,50,-57
O=C(NCCc1ccccc1)c1cc(-c2ccc3c(c2)OCO3)on1,44*,x,x,x,x,2
SMILES,GSIS activator,EWS-Fli inh,XiGFP reactiv,MLL AF4-AF9 inh,PAX8 inh HTS,PGC1a acetyl inh
COc1ccc(CCNC(=O)CSc2n[nH]c(C)c2[N+](=O)[O-])cc1OC,52*,-10,0,-7,12,-6
COc1ccc2c3c([nH]c2c1)[C@H](CO)N(Cc1ccccn1)CC31CN(C(C)=O)C1,7,3,0,1,x,-2
C[C@@H]1CN([C@H](C)CO)C(=O)c2cc(NC(=O)Nc3ccc(F)cc3)ccc2O[C@@H](C)CCCCO[C@H]1CN(C)C(=O)Nc1ccc(F)cc1,-6,9,0,1,86*,2
O=C(c1ccc(F)cc1)N1CCCCN2[C@H](CO)[C@H](c3ccc(-c4ccc(F)cc4)cc3)[C@@H]2C1,x,-12,x,x,3,-2
C[C@@H]1CCCCO[C@@H](CN(C)Cc2ccc3c(c2)OCO3)[C@H](C)CN([C@@H](C)CO)C(=O)c2cc(NC(=O)Nc3ccc(C(F)(F)F)cc3)ccc2O1,15,-1,0,3,88*,-1
Cc1ccc(S(=O)(=O)CCC(=O)Nc2nc(-c3cccnc3)cs2)cc1,3,10,0,0,-1,x
CCC(C)c1ccccc1OCCn1ccnc1 (centres undefined),48*,x,0,x,2,x
CCOc1ccc(-n2c(-c3ccc(OC)cc3)c[n+]3c2CCCCC3)cc1,-20,36,0,-1,99*,x
CO[C@H]1O[C@H](CO)[C@@H](OC(=O)Nc2cccc(F)c2)[C@H](OC(=O)Nc2ccc3c(c2)OCO3)[C@@H]1OC(=O)Nc1ccc2c(c1)OCO2,x,-8,x,21,6,x
CN1c2ccc(-c3ccccc3F)cc2[C@@H]2[C@@H](CCN2C(=O)Nc2ccc(F)cc2)[C@@H]1CO,-6,9,0,x,0,-15
O=C(Nc1ccccc1F)N1CCCCN2[C@H](C1)[C@@H](c1ccc(C#Cc3cccnc3)cc1)[C@@H]2CO,17,-2,0,-8,9,-7
CN1c2ccc(-c3ccc(C#N)cc3)cc2[C@@H]2[C@@H](CCN2C(=O)NC2CCCCC2)[C@@H]1CO,12,1,0,-23,88*,1
O=C(CN1C(=O)c2ccccc2C1=O)N1CCN(c2nnc(-c3ccccc3)c3ccccc23)CC1,x,x,x,x,-8,-1
